ChEMBL document CHEMBL4622928, “Discovery of 5-(4-methylpiperazin-1-yl)-2-nitroaniline derivatives as a new class of SIRT6 inhibitors” (Bioorg Med Chem Lett, 2020)

What was measured:
[1] = target: T1, NAD-dependent protein deacetylase sirtuin-1 (Homo sapiens, UniProt Q96EB6); experiment: Inhibition of SIRT1 (unknown origin)
T1 sequence (Q96EB6 whole entry): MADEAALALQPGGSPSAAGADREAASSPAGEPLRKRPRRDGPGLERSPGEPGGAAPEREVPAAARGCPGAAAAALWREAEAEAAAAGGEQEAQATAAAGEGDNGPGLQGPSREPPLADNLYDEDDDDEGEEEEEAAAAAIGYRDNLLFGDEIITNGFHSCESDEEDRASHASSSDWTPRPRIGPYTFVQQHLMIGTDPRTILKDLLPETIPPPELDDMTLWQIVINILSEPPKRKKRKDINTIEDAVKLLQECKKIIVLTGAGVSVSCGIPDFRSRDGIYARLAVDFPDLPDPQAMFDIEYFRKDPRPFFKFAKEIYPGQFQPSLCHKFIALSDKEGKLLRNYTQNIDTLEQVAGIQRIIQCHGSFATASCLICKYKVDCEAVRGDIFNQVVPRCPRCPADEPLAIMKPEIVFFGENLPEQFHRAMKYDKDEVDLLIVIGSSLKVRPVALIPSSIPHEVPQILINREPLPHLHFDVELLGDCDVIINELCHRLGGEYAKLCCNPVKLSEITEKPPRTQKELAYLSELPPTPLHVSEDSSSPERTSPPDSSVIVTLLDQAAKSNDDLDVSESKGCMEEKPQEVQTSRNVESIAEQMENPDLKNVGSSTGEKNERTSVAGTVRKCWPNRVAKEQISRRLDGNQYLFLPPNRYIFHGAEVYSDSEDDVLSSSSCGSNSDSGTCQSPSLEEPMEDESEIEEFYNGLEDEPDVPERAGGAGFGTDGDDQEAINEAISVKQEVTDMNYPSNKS
Method in brief: (§1)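 Each deacetylase was run in a Fluor de Lys (FDL) fluorogenic deacetylation assay as a selectivity screen, with compound tested at concentrations up to 200 μM. IC50 was estimated from the dose-response.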

Histone deacetylase 11 = target: T2, Histone deacetylase 11 (Homo sapiens, UniProt Q96DB2); experiment: Inhibition of HDAC11 (unknown origin); method in brief: as §1
T2 sequence (Q96DB2 whole entry): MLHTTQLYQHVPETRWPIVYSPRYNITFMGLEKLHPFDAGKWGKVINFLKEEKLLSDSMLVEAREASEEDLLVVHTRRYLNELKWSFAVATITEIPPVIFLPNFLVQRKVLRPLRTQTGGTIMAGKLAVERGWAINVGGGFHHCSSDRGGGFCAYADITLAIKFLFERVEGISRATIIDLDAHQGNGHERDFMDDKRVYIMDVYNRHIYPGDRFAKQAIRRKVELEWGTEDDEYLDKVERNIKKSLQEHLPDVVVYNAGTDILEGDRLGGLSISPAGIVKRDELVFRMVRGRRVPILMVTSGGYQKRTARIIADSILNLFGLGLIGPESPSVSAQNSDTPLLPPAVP

[2] = target: NAD-dependent protein deacylase sirtuin-6 (Homo sapiens, UniProt Q8N6T7); experiment: Inhibition of SIRT6 in human BxPC3 cells assessed as increase in […] expression measured after 48 hrs by Western blot analysis; assay type: cell-based; conditions: BXPC-3
Chain of NAD-dependent protein deacylase sirtuin-6 (Q8N6T7 whole entry): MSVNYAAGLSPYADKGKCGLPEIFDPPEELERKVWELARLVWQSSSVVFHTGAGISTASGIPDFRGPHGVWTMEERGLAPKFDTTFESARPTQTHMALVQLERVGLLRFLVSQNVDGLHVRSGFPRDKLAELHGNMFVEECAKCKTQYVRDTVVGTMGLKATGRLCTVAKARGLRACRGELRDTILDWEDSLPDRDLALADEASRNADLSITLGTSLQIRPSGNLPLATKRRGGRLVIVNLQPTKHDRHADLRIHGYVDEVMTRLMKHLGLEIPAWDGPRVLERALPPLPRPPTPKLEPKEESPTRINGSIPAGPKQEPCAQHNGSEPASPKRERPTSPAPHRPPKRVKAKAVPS
Method in brief: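 BxPC-3 cells were exposed to 0.78, 1.56, 3.13, 6.25, 12.5 and 25 μM compound for 48 h. Histone H3K9ac and H3K18ac levels were then assessed by western blot, with β-actin as the loading control. Acetylation increase is read as cellular SIRT6 deacetylase inhibition.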

Q: Which results are given for `CN1CCN(c2ccc([N+](=O)[O-])c(N)c2)CC1`?
A: IC50 [1]: > 200 µM; IC50 (Histone deacetylase 11): > 200 µM; inhibition [2]: Dose-dependent effect
